Laboratory results published in paper PMC6226116 (Clinical and Translational Science, 2018).
Where two headings read alike, the source gives them in different places. One block for each compound: values may come before it.

Legend:
[1] = format: in vivo, human
[2] = cited from earlier work
[3] = with tacrolimus; cited from earlier work
[4] = co‐administration of cyclosporine; cited from earlier work
P‐gp = conditions: LLC‐PK1‐P‐gp cell monolayers; cited from earlier work
[5] = cited from earlier work; remark: listed apart in the source
[6] = Cyclosporine and tacrolimus trough concentrations before the third dose; format: in vivo, human; conditions: tacrolimus 5 mg oral once daily, predose on day 3
How it was run: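 Healthy adult male volunteers (n=12) took each test compound orally once daily for 3 days in separate treatment periods (100 mg as soft gelatin capsules; 5 mg). They fasted from 10 h before to 2 h after dosing and avoided CYP-affecting medications. Blood was drawn immediately before the day-3 dose, processed by a certified clinical laboratory, and plasma concentrations were measured by validated LC-MS/MS.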

[7] = both, human, plasma, oral, 100 mg
[8] = in the presence of cyclosporine vs apixaban alone
[9] = in the presence of tacrolimus vs apixaban alone
[10] = co‐administration with ketoconazole, humans

CL/F ([1]; apixaban 10 mg oral alone, arithmetic mean (SD) [minimum, maximum]): 5.8 L/h
T max ([1]; apixaban with tacrolimus 5 mg daily for 3 days, median [minimum, maximum]): 2.5 [1, 4] h
Vd/F [1, 7]: 45 L
half-life [1, 7]: 6.8 h
Tmax ([1]; both, human, plasma, po, 10 mg): 2.5 h
Vd/F ([1]; both, human, plasma, po, 10 mg): 89 L
half-life ([1]; both, human, plasma, po, 10 mg): 12.1 h
GMR for apixaban AUC(0–tlast) [1, 8]: 120%
GMR for apixaban AUC(0–∞) [1, 8]: 119%
GMR for apixaban C max [1, 8]: 143%
GMR for apixaban AUC(0–tlast) [1, 9]: 78%
GMR for apixaban AUC(0–∞) [1, 9]: 77%
GMR for apixaban C max [1, 9]: 87%
increase in apixaban exposure ([1]; with cyclosporine co-administration): 20%
decrease in apixaban exposure ([1]; with tacrolimus co-administration): 22%
SMILES: COc1ccc(-n2nc(C(N)=O)c3c2C(=O)N(c2ccc(N4CCCCC4=O)cc2)CC3)cc1 [Apixaban]
increase in apixaban AUC ([2]; administration with diltiazem): 1.4 fold
increase in apixaban C max ([2]; administration with diltiazem): 1.3 fold
increase in apixaban AUC [2, 10]: twofold
increase in apixaban C max [2, 10]: 1.6 fold

SMILES: CC(C)c1c(C(=O)Nc2ccccc2)c(-c2ccccc2)c(-c2ccc(F)cc2)n1CC[C@@H](O)C[C@@H](O)CC(=O)O [atorvastatin]
impact on atorvastatin pharmacokinetics [3]: no impact

SMILES: COc1cc2c(c(OC)c1OC)-c1ccc(OC)c(=O)cc1[C@@H](NC(C)=O)CC2 [colchicine]
increase in colchicine AUC(0–∞) [4]: 215%
increase in colchicine C max [4]: 224%

SMILES: CC(=O)N1CCN(c2ccc(OCC3COC(Cn4ccnc4)(c4ccc(Cl)cc4Cl)O3)cc2)CC1 (stereo not shown) [ketoconazole]
inhibition of apixaban efflux (P‐gp): extensively inhibited

SMILES: COc1ccc2c(O[C@@H]3C[C@H]4C(=O)N[C@]5(C(=O)NS(=O)(=O)C6CC6)C[C@H]5/C=C\CCCCN(C)C(=O)[C@@H]4C3)cc(-c3nc(C(C)C)cs3)nc2c1C [simeprevir]
increase in AUC(0‐24) of simeprevir ([5]; with cyclosporine): 5.8 fold
increase in C max of simeprevir ([5]; with cyclosporine): 4.7 fold
increase in AUC(0‐24) of simeprevir ([5]; with tacrolimus): 85%
increase in Cmax of simeprevir ([5]; with tacrolimus): 79%

trough concentration, mean (SD) [6]: 3.8 (2.3) ng/mL
SMILES: C=CC[C@@H]1/C=C(\C)C[C@H](C)C[C@H](OC)[C@H]2O[C@@](O)(C(=O)C(=O)N3CCCC[C@H]3C(=O)O[C@H](/C(C)=C/[C@@H]3CC[C@@H](O)[C@H](OC)C3)[C@H](C)[C@@H](O)CC1=O)[C@H](C)C[C@@H]2OC [tacrolimus]
